Source: PubChem (The Scripps Research Institute Molecular Screening Center)
OX1R antag-1 – OX1R (HCRTR1) antagonists, primary screen, fluorescence, CHO/OX1R cells, Fluo-8 calcium, orexin A | Orexin/Hypocretin receptor type 1 (Homo sapiens), O43613 | Fluo-8 calcium fluorescence | inhibition, % at 5 µM | 330,000 compounds, 0.43% hits;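 active = inhibition above its plate's threshold, mean inhibition of all tested compounds on the plate plus 3 SD, cut at about 37% in these data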
TAAR1 ag – human TAAR1 agonists, primary screen, Fluo-8 calcium fluorescence, CHO RD-HGA16 cells | Trace amine-associated receptor 1 (Homo sapiens), Q96RJ0 | vehicle wells 0%, saturating PEA agonist 100% | activation, % at 3 µM | 360,000 compounds, 0.99% hits;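 active = activation above the mean activation of all test compounds in the run plus 3 SD, cut at about 38% in these data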
Target sequence (Q96RJ0 whole entry, looked up): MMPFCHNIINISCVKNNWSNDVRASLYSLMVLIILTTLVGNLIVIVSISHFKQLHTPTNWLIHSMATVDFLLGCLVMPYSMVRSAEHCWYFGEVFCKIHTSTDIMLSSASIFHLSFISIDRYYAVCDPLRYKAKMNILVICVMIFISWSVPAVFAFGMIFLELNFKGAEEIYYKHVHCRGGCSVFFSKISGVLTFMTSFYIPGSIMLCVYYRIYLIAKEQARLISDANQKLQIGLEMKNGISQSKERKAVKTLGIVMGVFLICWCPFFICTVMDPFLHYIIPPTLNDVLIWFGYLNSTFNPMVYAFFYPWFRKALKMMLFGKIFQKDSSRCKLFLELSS
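test system = CHO RD-HGA16 cells carrying human TAAR1 plus Gα16 | schedule = 17-24 h seeding, 75 min 37 °C dye, 30 min RT | compound dosing = 3 µM single concentration | control set = DMSO and PEA EC100 | replicates = n 1 | signal = Fluo-8 fluorescence, 5 s baseline then 140 s kinetic read | measure = percent activation vs PEA EC100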
CHO parental Ca – ATP-evoked calcium signal inhibitors, parental CHO, primary screen, counter-screen for OX1R antagonist project, cell-based, fluorescence, Fluo-8 calcium dye; AID 463079, 2010; parental CHO-K1, ATP-induced calcium, Fluo-8 fluorescence; inhibition, % at 5.6 µM; 330,000 compounds, 0.63% hits;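 active = inhibition above that plate's mean sample inhibition plus 3 SD, cut at about 26% in these data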
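Test system: untransfected parental CHO cell line. Compound: one dose, 5.6 µM nominal. Detection: intracellular calcium via Fluo-8 no-wash fluorescent dye. Measure: % inhibition. Benchmarks: ATP-challenged DMSO wells low, unchallenged DMSO wells high.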
TAAR1 antag – human TAAR1 antagonists, primary screen, Fluo-8 calcium fluorescence, CHO RD-HGA16 cells; 360,000 compounds, 1.5% hits; antagonist; Trace amine-associated receptor 1 (Homo sapiens), Q96RJ0; inhibition, % at 3 µM;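 active = inhibition above a per-plate cutoff, the mean inhibition of test compounds on that plate plus 3 SD, cut at about 49% in these data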
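Test system: CHO RD-HGA16 cells bearing hTAAR1 | Reagent: β-PEA, EC80 | Compound dosing: 3 µM, single point | Schedule: Dye loading 75 min at 37 °C, then 30 min room temperature | Signal: Calcium fluorescence with Fluo-8 | Evaluation: Percent inhibition of PEA-evoked calcium signal, max/basal emission ratio | Control set: DMSO-only wells and EC80 β-PEA-stimulated wells | Repeats: Singlicate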
OX1R antag-2 – antagonists of human orexin 1 receptor (OX1R) | Orexin/Hypocretin receptor type 1 (Homo sapiens), O43613 | inhibition, % at 6.6 µM | OX1R-expressing cells, FRET antagonist read-out | AID 485270, 2010 | 330,000 compounds, 1.8% hits; in the data active = inhibition mostly above about 38%, no sharp cut-off; inactive = mostly below about 40%
Hits are given with their value; - = inactive; . = not tested or not shown. In the library only some 4% were active in any assay of this set; here they are far more common.

SMILES | OX1R antag-1 | TAAR1 ag | CHO parental Ca | TAAR1 antag | OX1R antag-2
C=CCn1c(C)c(/C=C/c2cc[n+](C)cc2)c2ccccc21 | - | - | - | - | 48
Cc1ccccc1Nc1nc(N)nc(CN2CCN(C(=O)c3ccccc3)CC2)n1 | - | - | - | - | -
COC(=O)CCSc1cc(NCCOC(C)=O)c([N+](=O)[O-])c2nonc12 | - | - | - | - | 53
CC(=O)Nc1ccc(S(=O)(=O)N(C)c2ccc(OCC(=O)Nc3ccccc3C(C)=O)cc2)cc1 | . | - | . | 55 | .
COCCN(C(=O)Cc1cccs1)C(C(=O)NCc1ccc(OC)cc1)c1ccc(OC)cc1 (stereo not given) | - | - | - | - | -
CCCNC(=O)C1(C)CCCN(C(=O)c2c(C)noc2C)C1 (stereo not given) | . | - | . | - | .
CC(CCc1ccc(O)cc1)NCCC(c1ccccc1)c1ccccc1 (stereo not given) | - | - | - | - | -
CC1(C)C(=O)Nc2ccccc2N1C(=O)COC(=O)CNS(=O)(=O)c1ccc(F)c(F)c1F | - | - | - | - | -
Cc1ccc(C)c(CN2CCC(CNC(=O)Nc3ccc(F)c(Cl)c3)CC2)c1 | - | 38 | - | - | -
COc1cccc(-c2sc3ccccc3c2-c2ccc(OCCN(C)C)cc2)c1 | - | - | - | 51 | -
Cc1ccsc1CN(C)CC(=O)Nc1ccc([N+](=O)[O-])cc1Cl | - | - | - | 52 | -
COc1ccc(N2CCN(C(=O)CN3c4cccc5cccc(c45)S3(=O)=O)CC2)cc1 | - | - | - | - | -
O=C(COC(=O)c1cc(Br)ccc1O)Nc1ccc2c(c1)OCCO2 | - | - | - | 51 | -
Cc1cc(C)c(C#N)c(SCC(O)COc2ccc(Br)cc2)n1 (stereo not given) | - | - | - | 56 | -
CCOC(=O)c1cn(Cc2ccccc2)c2cc(C)nn2c1=O | - | - | - | - | -
Cc1cccc(N2C(=O)C(O)=C(C(=O)c3cccs3)C2c2ccc(F)cc2)n1 (stereo not given) | - | - | - | - | -
CN(C(=O)c1ccc(NC(=O)Cc2cccc(NC(=O)C3CCN(C(=O)c4ccccc4)CC3)c2)cc1)C1CCCC1 | - | - | - | - | -
CCOC(=O)c1ccc(NC(=O)C2(c3ccc(Cl)cc3)CCCC2)cc1 | - | - | - | - | -
CCCCC(CC)C(=O)Nc1ncc([N+](=O)[O-])s1 (stereo not given) | - | - | 38 | - | -
Cc1nc2ccccn2c1C(=O)N/N=C/c1ccc([N+](=O)[O-])o1 | - | - | - | - | 65
C[C@H](CO)NC(=O)c1[nH]cnc1C(=O)Nc1ccc(CNC(=O)OC(C)(C)C)cc1 | . | - | . | - | .
Cc1cc(N2CCC(C)CC2)c(F)cc1[N+](=O)[O-] | - | - | - | - | -
O=C(Nc1ccccc1)N(O)c1ccc(Cl)cc1 | - | 38 | - | - | -
CN(C)C(CNC(=O)c1ccc(NS(=O)(=O)c2ccc(F)cc2)cc1)c1ccco1 (stereo not given) | - | - | - | - | -
CCOc1ccc(N2C(=O)C3ON(c4ccccc4)C(c4cccs4)C3C2=O)cc1 (stereo not given) | - | - | - | - | -
SMILES | OX1R antag-1 | TAAR1 ag | CHO parental Ca | TAAR1 antag | OX1R antag-2
CCCCNc1nc(NCc2ccccc2)nc2ccccc12 | . | 78 | . | 92 | .
Cc1nc2ccccc2c2oc(C(=O)Nc3ccc(C(C)C)cc3)cc12 | - | - | - | - | 66.4
CC(=O)c1cccc(NC(=O)CN2C(=O)NC(C)(C)C2=O)c1 | - | - | - | - | -
COc1cccc(-c2c(-c3cc(OC)cc(OC)c3)n(C)c3ccc(-c4cccc5[nH]ccc45)cc23)c1 | - | - | - | - | -
CC(C)(C)N1C(=O)c2ccc(C(=O)O)cc2C1=O | - | - | - | - | -
CCCCCCCCCCCCCCCC[n+]1ccc(/C=N/O)cc1 | 57.8 | - | 79.7 | 78.0 | -
COc1ccc(NC(=O)CSc2nnc(-c3ccccc3)n2Cc2ccco2)cc1OC | - | - | - | - | 38
CCOc1ccc(C(=O)C[n+]2cccc3cc(C)ccc32)cc1 | - | - | - | - | 47
O=C1CN(/N=C/c2ccc([N+](=O)[O-])o2)C(=O)N1 | - | - | - | - | 84
CC(=O)N1CCCc2cc(S(=O)(=O)N3CCCC(C(=O)N4CCN(c5cc(C)ccc5C)CC4)C3)ccc21 (stereo not given) | 51 | - | 44 | - | 40
C(=NOCc1ccccc1)c1cccnc1 | . | - | . | - | .
CCN(CC)C(=O)Cn1c(=O)n(C)c2ccccc21 | - | - | - | - | -
Cc1ccc(C)c(N2CCN(C(=O)C3CCCN(S(=O)(=O)c4cnc[nH]4)C3)CC2)c1 (stereo not given) | - | - | - | - | -
CCOc1ccccc1C(=O)Nc1ccc2nc(N3CCN(c4ncccn4)CC3)cc(C)c2c1 | - | . | - | . | -
C/C(=N\NC(=O)CCc1c[nH]c2ccccc12)c1ccc([N+](=O)[O-])cc1 | - | - | - | - | 59.5
O=C(NCCCN1CCCC1=O)c1cc(-c2ccc(F)cc2)nc2ccccc12 | - | - | - | - | -
Cn1c(=O)c2c(ncn2CCC(=O)N/N=C/c2ccncc2)n(C)c1=O | - | - | - | - | -
O=c1nccc(Nc2ccccc2)[nH]1 | - | - | - | - | -
CC1C(=O)N(Cc2cn(CC3CCCCC3)nn2)CCS(=O)(=O)N1Cc1ccc(-c2ccccc2)cc1 (stereo not given) | . | - | . | - | .
Cc1cc(C(F)(F)F)c2c(N)c(C(=O)NC3CC3)sc2n1 | - | - | - | - | -
C=CCC[C@H](Cc1ccc(F)cc1)C(=O)OC[C@@H](Cc1c[nH]c2ccccc12)NC(=O)[C@H](CC=C)CC(=O)NCCO | - | - | - | 51 | -
Cc1ccc(CC(=O)Nc2ncc([N+](=O)[O-])s2)cc1 | - | - | - | - | 40
COc1cc2sc(-c3ccc(S(C)(=O)=O)cc3)c(C(=O)NCCCCO)c2cc1OC | - | - | - | - | -
Cc1cccc(NC(=O)c2ccc(S(=O)(=O)N3CCOCC3)cc2)n1 | - | - | - | - | -
CCCCCCCCCCCCCCCC[n+]1cccc(C(=O)N(CC)CC)c1 | - | - | 57.2 | - | -
SMILES | OX1R antag-1 | TAAR1 ag | CHO parental Ca | TAAR1 antag | OX1R antag-2
CCOC(=O)C1=C(COC(=O)COc2ccccc2C(C)C)NC(=O)NC1C (stereo not given) | . | - | . | - | .
S=c1sc2c(Cl)ncnc2n1-c1ccccc1 | . | - | . | 54 | .
c1ccc(Nc2nc(NCC3CCCO3)c3ccccc3n2)cc1 (stereo not given) | - | 51.6 | - | - | -
CCOc1ccccc1NC(=O)CCn1ccnc1 | - | - | - | - | -
CCCCOCCCNC(=O)C[C@H]1C[C@@]2(C(=O)OC)C(=C[C@H](C(C)(C)C)O[C@@H]2C)N(CCC2=CCCCC2)C1=O | . | - | . | - | .
COc1ccccc1CN1CC(C(=O)NC2CCOCC2)CCC1=O (stereo not given) | - | - | - | - | -
O=C(CCN1CCOCC1)c1ccc2c(c1)OCCO2 | - | - | - | - | -
